Source: PubChem (The Scripps Research Institute Molecular Screening Center)
V1aR counter = activates human V1a receptor in oxytocin agonist counter-screen; 320,000 tested, 0.25% active; P37288; AID 2797; activation, % at 3 µM; CHO-V1R cells, Fluo-8 calcium fluorescence, agonist mode; 0% DMSO, 100% 3 nM vasopressin;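 active = activation above the mean activation of all tested compounds plus 3 SD, per screening run, cut at about 20% in these data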;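 also: signal is peak over basal fluorescence ratio across a 100 second FLIPR read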
zfTRPN1 agonist = agonists of zebrafish TRPN1 channel; HEK293 zebrafish TRPN1-YFP, Fluo-8 calcium fluorescence; 100% = response to 87 µM carbachol; activation, % at 3 µM; 220,000 tested, 0.18% active;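 active = activation above its plate's cutoff, the mean activation of test wells on that plate plus 3 SD, cut at about 19% in these data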;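 also: 0% = DMSO alone and 100% = 87 µM carbachol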
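Control set: carbachol 87 µM as high control, DMSO as low control; system: HEK293 stable line with zebrafish TRPN1-YFP; read-out: % activation versus carbachol response; detection: intracellular calcium fluorescence with Fluo-8; doses: single test compound dose, 3 µM nominal, 0.3% DMSO; schedule: dye 1 h 37 °C plus 30 min RT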
OXTR ag = human OXTR agonism; P30559; CHO-OTR cells, Fluo-8 calcium fluorescence; normalized: DMSO 0%, oxytocin 100%; activation, % at 3 µM; 320,000 tested, 0.32% active; AID 2435;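 active = activation above the mean of all tested compounds plus 3 SD, cutoff set per screening run, cut at about 20% in these data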;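 also: peak over basal fluorescence ratio from a 100 s FLIPR kinetic read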
OXTR potentiate = potentiators of human oxytocin receptor | P30559 | CHO-OTR cells, Fluo-8 calcium fluorescence, potentiator mode; 0% = oxytocin EC15, 100% = EC100 | activation, % at 3 µM | 320,000 tested, 0.061% active | AID 2445;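 active = activation above that plate's cutoff, the mean activation of tested compounds plus 3 SD, cut at about 6.6% in these data, passing the limit was not always enough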;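 also: 100% uses oxytocin at 75 nM as the full agonist control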
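test system = CHO-OTR cells, human receptor | compound = single-point 3.0 µM | schedule = 6 min compound pre-incubation at room temperature, 100 s kinetic read | signal = Fluo-8 no-wash calcium dye fluorescence, excitation 470-495 nm, emission 515-575 nm | repeats = single well per compound, singlicate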
TRPML3 ag = human mucolipin-3 channel agonism; Q8TDD5; AID 1448; activation, % at 3 µM; 220,000 tested, 0.29% active; HEK293 TRPML3-YFP, Fluo-8 calcium fluorescence; 100% = the carbachol control signal;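 active = activation above its plate's cutoff, the mean activation of the plate's test wells plus 3 SD, cut at about 12% in these data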;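 also: 0% = DMSO only wells and 100% = carbachol wells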
Target sequence (Q8TDD5 whole entry, looked up): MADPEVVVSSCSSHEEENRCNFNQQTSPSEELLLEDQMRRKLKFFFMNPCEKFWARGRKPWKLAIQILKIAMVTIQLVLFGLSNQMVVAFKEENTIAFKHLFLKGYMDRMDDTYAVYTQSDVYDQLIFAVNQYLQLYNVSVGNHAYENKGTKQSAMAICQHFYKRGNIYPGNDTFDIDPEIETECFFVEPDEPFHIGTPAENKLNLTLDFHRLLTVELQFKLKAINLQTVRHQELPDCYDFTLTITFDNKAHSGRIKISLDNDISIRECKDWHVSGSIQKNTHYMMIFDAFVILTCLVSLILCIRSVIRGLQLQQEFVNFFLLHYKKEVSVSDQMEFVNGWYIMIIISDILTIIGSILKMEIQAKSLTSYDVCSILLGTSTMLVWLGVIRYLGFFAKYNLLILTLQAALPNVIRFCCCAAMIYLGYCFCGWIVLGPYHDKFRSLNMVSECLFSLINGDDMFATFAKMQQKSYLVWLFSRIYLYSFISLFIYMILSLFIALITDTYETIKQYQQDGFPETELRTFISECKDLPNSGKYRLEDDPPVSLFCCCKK
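Test system – HEK293 line with stable expression of human TRPML3-YFP channel · Control set – carbachol 87 µM final as high control (100%), DMSO as low control (0%) · Signal – Fluo-8 calcium dye fluorescence, ex 470-495, em 515-575 nm · Incubation – 1-h 37 °C dye load, 5-s basal, 120-s post-compound reads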
OXTR ag confirm = human OXTR agonism, confirmation. shares compounds with OXTR ag. CHO-OTR cells, Fluo-8 calcium fluorescence, agonist. activation, % at 3 µM. 390 tested, 20% active;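 active = mean activation above about 20% derived from the earlier single-dose screen, limit read from the data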;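 also: peak over minimum fluorescence ratio per well during a 100 second FLIPR read; 0% = DMSO alone and 100% = oxytocin high control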
V1aR counter 3x = activates V1a receptor in oxytocin agonist counter-screen. shares compounds with OXTR ag. CHO-V1R cells, Fluo-8 calcium fluorescence. activation, % at 3 µM. 390 tested, 10% active. AID 434991;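 active = mean activation over triplicate exceeds the hit threshold set in the earlier primary screen, cut at about 20% in these data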;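 also: peak over basal fluorescence ratio within a 100 second read; 0% = DMSO alone and 100% = 3 nM vasopressin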
* hit, by the source's call; . = not tested or not shown; ! = not confirmed by another sample. This is a sample that favours compounds with a hit; in the whole collection about 0.59% have one here.

SMILES	V1aR counter	zfTRPN1 agonist	OXTR ag	OXTR potentiate	TRPML3 ag	OXTR ag confirm	V1aR counter 3x
Cc1ccccc1COC(=O)CCCC1=NS(=O)(=O)c2ccccc2N1	17	.	24*	-15	.	17	14
CCN(CC)c1ccc2cc(-c3nc4ccccc4n3C)c(=O)oc2c1	18	7	17	-12	2	.	.
Cc1cc(C)n2nc(C(F)(F)F)c(-c3ccccc3)c2n1	-1	0	-2	-2	1	.	.
Cc1cc(C)c2nc(N(CCCN(C)C)C(=O)c3ccc4c(c3)OCCO4)sc2c1	4	.	20*	-17	.	6	4
COc1cccc(C(=O)Cn2c(Br)nc3c2c(=O)n(C)c(=O)n3C)c1	3	-1	2	-3	0	.	.
CCOC(=O)CN1C(=O)N[C@@H](c2ccccc2)[C@H](C(C)=O)[C@H]1C	1	.	-1	-5	.	.	.
CC(=O)n1cc(N(C(=O)CCl)c2ccc([N+](=O)[O-])cc2)c2ccccc21	5	4	10	-4	2	.	.
Cc1c(O)c2c3c(cccc3c1O)C(=O)N(c1ccccc1)C2=O	13	11	24*	-12	7	29*	35*
c1cc2c(cc1C1CCCCC1)c1c3n2CCCNC3CCC1 (stereo not drawn)	18	5	26*	-2	1	1	1
CNC(=S)NNC(=O)c1cccs1	-1	0	0	-13	1	.	.
N#CC1=C(N)Oc2n[nH]c(-c3ccccc3)c2C12C(=O)Nc1ccccc12 (stereo not drawn)	1	1	23*	-20	0	0	0
COC(=O)[C@@]1(Cc2ccc(OC)cc2)[C@@H]2C(=CC(=O)[C@H]2CC(=O)C(=O)N(C)C)CN1C(=O)c1ccccc1	1	1	0	-6	1	.	.
CCCCc1nnc(SC(C)C(=O)Nc2nccs2)n1C (stereo not drawn)	1	.	0	-4	.	.	.
CCOC(=O)Cn1c(=N)n(CCOc2ccc(OC)cc2)c2ccccc21	1	0	39*	-21	1	0	0
CC(SCC(=O)Nc1ccc(F)cc1)c1nc2ccccc2c(=O)[nH]1 (stereo not drawn)	1	.	0	3	.	.	.
COC(=O)c1cc(S(=O)(=O)N2CCCC(C)C2)c[nH]1 (stereo not drawn)	1	.	0	-7	.	.	.
CCOc1ccc(CN(C)c2ccc(S(=O)(=O)N3CCN(C)CC3)cc2[N+](=O)[O-])cc1OC	12	.	22*	-12	.	10	9
Cc1cc(C)c2c(=O)n(CC(=O)Nc3cccc(Cl)c3C)sc2n1	19	21*	42*	-10	11	20*	21*
Cc1ccc(C2(C)NC(=O)N(CC(=O)Nc3cccnc3Cl)C2=O)cc1 (stereo not drawn)	8	4	7	-12	1	.	.
O=C(N/N=C/c1ccc(O)c(O)c1)c1ccc(CSc2cccc3cccnc23)cc1	0	0	0	-8	0	.	.
Cc1cccc(C(=O)NC(=S)NNC(=O)Cc2ccccc2)c1	8	-1	25*	-11	0	45*	58*
COc1ccc(C(=O)N/C(=C\c2ccccc2)C(=O)NCc2cccnc2)cc1	1	.	0	-6	.	.	.
Cc1ccc(C)c(-c2[nH]ncc2CN2CCCC(CO)(Cc3ccccc3C)C2)c1 (stereo not drawn)	1	-1	2	-1	0	.	.
COc1cc(C(O)c2nc3ccccc3n2C(C)C)cc(OC)c1OC (stereo not drawn)	0	.	1	-1	.	.	.
COc1ccc2oc(C(=O)OCC(=O)NC(C)c3ccccc3)c(C)c2c1 (stereo not drawn)	2	.	-1	-4	.	.	.
SMILES	V1aR counter	zfTRPN1 agonist	OXTR ag	OXTR potentiate	TRPML3 ag	OXTR ag confirm	V1aR counter 3x
Cc1ccc(N/N=C(\C#N)C(N)=S)c(C)c1	11	4	24*	-12	2	7	6
C1CCC(C(CC2CCCCN2)C2CCCCC2)CC1 (stereo not drawn)	10	0	21*!	-4	1	5	3
O=C(COC(=O)CNS(=O)(=O)c1c(F)cccc1F)NC(=O)NC1CCCCC1	0	.	1	6	.	.	.
Cc1ccc(Cl)cc1N1CCN(C(=O)C2CCN(S(=O)(=O)c3c(C)nn(C)c3C)CC2)CC1	16	4	21*	-12	1	12	11
OCc1cn(-c2ccccc2)nc1-c1ccc(-c2nn(-c3ccccc3)cc2CO)cc1	5	0	1	-10	1	.	.
CC(C)Oc1ccc(C(CCN)C2CCCCC2)cc1 (stereo not drawn)	6	.	21*	-18	.	17	8
CCOC(=O)C1=C(C)Nc2ccccc2N=C1NC(=O)c1oc2ccccc2c1COC	0	.	-2	-5	.	.	.
COc1cc(CNC2CCCC2)cc(Cl)c1OCc1ccc(F)cc1	11	1	13	-11	1	.	.
Cc1cc(C)cc(N(CC(=O)N2CCC(C)CC2)S(=O)(=O)c2ccccc2)c1	-2	-2	-2	-7	8	.	.
COc1ccc(/C=C2/CCc3ccccc3C2=O)cc1CN1CCOCC1	0	0	-2	-9	-1	.	.
COc1ccc(CCNC(=O)CCCN2C(=O)C(c3ccccc3)Oc3cccnc32)cc1OC (stereo not drawn)	4	.	25*	-7	.	0	0
O=C1NC[C@@H](Cc2cccc3ccccc23)N(CC2(c3ccccc3)CC2)C1=O	1	.	23*	-10	.	0	0
Fc1ccc(-c2cn3cc(C(F)(F)F)cc(Cl)c3n2)cc1	-1	-1	-2	-1	0	.	.
O=S(=O)(Nc1nc(-c2sccc2Cl)cs1)c1cc(Cl)ccc1Cl	0	-1	-2	-26	1	.	.
c1ccc(COc2ccc(OCCCNC3CCCC3)cc2)cc1	13	1	21*	-16	2	13	2
COc1ccc(C(=O)/C(C#N)=N/Nc2ccc([N+](=O)[O-])cc2)cc1	10	11	20*	-29	5	9	8
CCOC(=O)/C=C1\SCC(=O)N1CC(=O)Nc1cc(S(=O)(=O)N(C)C)ccc1C	0	.	1	0	.	.	.
CNC[C@H](Cc1ccccc1)NC[C@@H](Cc1cccc2ccccc12)NCCc1ccc(C)cc1	7	.	21*	-9	.	10	9
